# Assay results as given in ChEMBL document CHEMBL1134597, “Identification of alkylidene hydrazides as glucagon receptor antagonists” (J Med Chem, 2001).
# System: not listed separately
# Experiment: pA2 value for the compound was calculated
# How it was run: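 BHK cells expressing cloned human glucagon receptor (10^6/mL) in HEPES pH 7.4 buffer with 0.1 mM IBMX and 0.2% BSA. Cells pretreated 10 min at 37 °C with several antagonist concentrations, then challenged with increasing glucagon for 20 min. cAMP measured by RIA; pA2 obtained by Schild analysis of rightward-shifted glucagon concentration-response curves.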
row,Compound,pA2
1,O=C(N/N=C/c1ccc(O)c2ccccc12)c1ccc(O)c(Cl)c1,6.99

# Molecular target: Glucagon receptor (Rattus norvegicus, UniProt P30082)
# Sequence (P30082 whole entry): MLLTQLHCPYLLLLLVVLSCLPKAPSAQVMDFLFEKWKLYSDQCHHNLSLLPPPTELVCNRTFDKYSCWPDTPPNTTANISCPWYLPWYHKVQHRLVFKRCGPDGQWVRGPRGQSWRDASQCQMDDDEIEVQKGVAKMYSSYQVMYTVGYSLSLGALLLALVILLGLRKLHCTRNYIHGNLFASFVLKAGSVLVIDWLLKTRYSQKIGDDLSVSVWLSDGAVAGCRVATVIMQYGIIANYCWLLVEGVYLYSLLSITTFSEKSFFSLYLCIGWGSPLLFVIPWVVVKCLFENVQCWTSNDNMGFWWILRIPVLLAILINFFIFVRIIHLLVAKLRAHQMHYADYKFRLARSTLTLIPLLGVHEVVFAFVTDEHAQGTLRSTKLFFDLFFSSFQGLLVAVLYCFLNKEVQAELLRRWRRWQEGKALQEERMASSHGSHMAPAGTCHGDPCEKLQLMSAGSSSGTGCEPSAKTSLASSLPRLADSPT
# Experiment: Binding affinity towards rat Glucagon Receptor
# How it was run: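 Plasma membranes prepared from livers of male Wistar rats (2 μg protein) incubated with ~50 000 CPM 125I-glucagon in 50 mM HEPES, 5 mM EGTA, 5 mM MgCl2, 0.005% tween-20, pH 7.4. Samples diluted in DMSO. Nonspecific binding defined with excess unlabeled glucagon; 2 h at 30 °C; vacuum filtration, gamma counting; curve fitting gave IC50.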
row,Compound,IC50 [µM]
1,O=C(N/N=C/c1ccc(O)c2ccccc12)c1ccc(O)c(Cl)c1,0.027

# Molecular target: T1, Glucagon receptor (Homo sapiens, UniProt P47871)
# T1 sequence (P47871 whole entry): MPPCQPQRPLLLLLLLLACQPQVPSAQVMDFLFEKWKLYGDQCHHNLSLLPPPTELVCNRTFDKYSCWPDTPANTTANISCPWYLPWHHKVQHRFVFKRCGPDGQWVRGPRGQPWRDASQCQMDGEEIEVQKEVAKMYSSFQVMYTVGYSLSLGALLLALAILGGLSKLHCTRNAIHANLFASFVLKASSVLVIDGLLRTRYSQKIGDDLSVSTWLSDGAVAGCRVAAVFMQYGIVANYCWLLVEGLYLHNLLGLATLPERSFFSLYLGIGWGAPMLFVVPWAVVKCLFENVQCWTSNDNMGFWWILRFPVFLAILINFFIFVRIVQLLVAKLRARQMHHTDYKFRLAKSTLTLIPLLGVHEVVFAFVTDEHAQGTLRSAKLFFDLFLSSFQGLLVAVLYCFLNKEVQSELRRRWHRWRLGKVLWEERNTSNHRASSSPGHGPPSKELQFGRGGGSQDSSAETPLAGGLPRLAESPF
# Experiment: Binding affinity for human Glucagon Receptor
# How it was run: (§1)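 Competition binding of [125I]glucagon (~25 000 cpm) to plasma membranes (~0.5 μg) from BHK cells transfected with cloned human glucagon receptor; 25 mM HEPES pH 7.4, 0.1% BSA; run in duplicate, 1 h at 37 °C. Bound and free separated by vacuum filtration on GF/C filters, then scintillation counting; IC50 determined.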
row,Compound,IC50 [µM]
1,COc1cc(C(=O)N/N=C/c2ccc(/C=C/c3ccccc3)cc2)ccc1O,> 100
2,COc1cc(C(=O)N/N=C/c2ccc(C(C)(C)C)cc2)ccc1O,29
3,O=C(N/N=C/c1ccc(O)c2ccccc12)c1ccc(O)c(O)c1,3.4
4,O=C(N/N=C/c1ccc(O)c2ccccc12)c1ccc(O)c(F)c1,0.39
5,O=C(N/N=C/c1cccc2ccccc12)c1ccc(O)cc1,1.8
6,COc1cc(C(=O)N/N=C/c2ccc(C(C)C)cc2)ccc1O,43
7,COc1cc(C(=O)N/N=C/c2ccnc3ccccc23)ccc1O,10
8,O=C(N/N=C/c1ccc(O)c2ccccc12)c1ccc(O)cc1,1.2
9,COc1cc(C(=O)N/N=C/c2ccc(O)cc2)ccc1O,> 100
10,COc1cc(C(=O)N/N=C/c2[nH]cnc2C)ccc1O,> 100
11,COc1cc(C(=O)N/N=C/c2cnc(O)nc2O)ccc1O,> 100
12,O=C(N/N=C/c1ccc(O)c2ccccc12)c1cc2cc(O)ccc2[nH]1,> 100
13,COc1cc(C(=O)N/N=C/c2cccc3ccccc23)ccc1O,4.8
14,COc1cc(C(=O)N/N=C/c2c[nH]c3ccccc23)ccc1O,23
15,O=C(N/N=C/c1ccc(O)c2ccccc12)c1ccc(O)cc1O,28
16,O=C(N/N=C/c1ccc(O)c2ccccc12)c1ccc(O)nc1,> 100
17,O=C(O)c1ccc(C(=O)N/N=C/c2ccc(O)c3ccccc23)cc1,> 100
18,COc1cc(C(=O)N/N=C(\C)c2cccc3ccccc23)ccc1O,> 100
19,COc1cc(C(=O)N/N=C/c2ccc(N(C)C)c3ccccc23)ccc1O,8.1
20,COc1cc(C(=O)N/N=C/c2ccc(O)c3ccccc23)cc(Cl)c1O,60

row,Compound,IC50 [µM]
1,O=C(N/N=C/c1ccc(O)c2ccccc12)c1ccc2nccnc2c1,> 100
2,COc1cc(C(=O)N/N=C/c2ccc(OC)c3ccccc23)ccc1O,2.9
3,COc1cc(/C=N/NC(=O)c2cccc3ccccc23)ccc1O,> 100
4,O=C(N/N=C/c1ccc(O)c2ccccc12)c1ccc2[nH]ccc2c1,> 100
5,COc1cc(C(=O)N/N=C/c2ccc(-c3ccc(C)c(Cl)c3)o2)ccc1O,12
6,O=C(N/N=C/c1ccc(O)c2ccccc12)c1ccc(O)c(CN2CCOCC2)c1,> 100
7,COc1ccc(/C=N/NC(=O)c2ccc(O)c(OC)c2)cc1,> 100
8,O=C(NNCc1cccc2ccccc12)c1ccc(O)cc1,> 100
9,COc1cc(C(=O)N/N=C/c2ccc(OC(F)(F)F)cc2)ccc1O,43
10,O=C(N/N=C/c1ccc(O)c2ccccc12)c1cc(Cl)c(O)c(Cl)c1,34
11,COc1cc(C(=O)N/N=C/c2ccc(O)c3ccccc23)ccc1O,0.72
12,COc1ccc(/C=N/NC(=O)c2ccc(O)c(OC)c2)cc1O,> 100
13,Nc1ccc(C(=O)N/N=C/c2ccc(O)c3ccccc23)cc1,> 100
14,Nc1cc(C(=O)N/N=C/c2ccc(O)c3ccccc23)ccc1O,2
15,COc1cccc(C(=O)N/N=C/c2ccc(OC)c3ccccc23)c1,> 100
16,CCn1c2ccccc2c2cc(/C=N/NC(=O)c3ccc(O)c(OC)c3)ccc21,6.3
17,COc1ccc(/C=N/NC(=O)c2ccc(O)cc2)c2ccccc12,4.9
18,O=C(N/N=C/c1ccc(O)c2ccccc12)c1ccc(O)c(Br)c1,0.83
19,COc1cc(C(=O)N/N=C/c2ccc(-c3ccccc3)cc2)ccc1O,26
20,COc1cc(C(=O)N/N=C/c2cccc(Oc3cccc(C(F)(F)F)c3)c2)ccc1O,4.9

# Molecular target: T1, Glucagon receptor
# Experiment: Binding affinity towards human Glucagon Receptor by the displacement of [125I]-glucagon
# How it was run: as §1
row,Compound,IC50 [µM]
1,O=C(N/N=C/c1ccc(O)c2ccccc12)c1ccc(O)c(Cl)c1,0.2
